This passage reports folding enthalpy and Tm results from the array DNA melting data of Ke et al. (doi:10.1101/2024.01.08.574731).

Series [1] can be described thus: folding enthalpy; higher = less favourable; fluorescence melt of hairpins on a sequencing array, two-state fit. Particulars: sodium 0.088 M. The method, boiled down:
(§1)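 Melting temperature and folding enthalpy were derived from bootstrapped two-state fits. The fitted temperatures were raised by 9.35 °C to agree with UV melts, and four replicates were combined by inverse variance. The underlying data were Cy3 fluorescence images of library hairpins, with annealed Cy3 and quencher oligos, on a sequenced MiSeq flow cell in 50 mM Na-HEPES pH 8.0, 25 mM NaCl, taken in 2.5 °C steps up to 60 °C, normalised to pre-quench Cy3 and to control constructs.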

Series [2] is described as follows: melting temperature; fluorescence melt of hairpins on a sequencing array, two-state fit, raised by 9.35 °C to match UV melts. Particulars: sodium 0.088 M. The method, boiled down:
as §1

As for GCGTGCGCACGC ((((....)))), the folding enthalpy in series [1] was -45.7 kcal/mol. Moreover, the Tm in series [2] came out at 62.2 °C.
For the sequence GCGTGCGGAAACGCGTGC ((..(((....)))..)), the folding enthalpy in series [1] is -27.6 kcal/mol. The Tm in series [2] came to 53.5 °C.
As to GCGTGCTACGC ((((...)))), the folding enthalpy in series [1] was -18.7 kcal/mol. Moreover, the Tm in series [2] is 62 °C.
GCGTGCTCACGC ((((....)))): in series [1], the folding enthalpy was -25 kcal/mol. Besides, in series [2], the Tm is 58.6 °C.
For GCGTGGCACGC ((((...)))), in that order: -31.8 kcal/mol and 56.8 °C.
For GCGTGGCCGAAAGGCCGC (((..(((....)))))), the folding enthalpy in series [1] was -9.18 kcal/mol. In series [2], the Tm turned out to be 57.2 °C.
On to GCGTGGCGAAAGCATCGC (((..((....))..))), for which, in series [1], the folding enthalpy was -31.9 kcal/mol. Moreover, the Tm in series [2] turned out to be 62.1 °C.
GCGTGGCTACGC ((((....)))): the folding enthalpy in series [1] was -23.4 kcal/mol. The Tm in series [2] is 58.5 °C.
For GCGTGGGACGC ((((...)))), in series [1], the folding enthalpy was -16.9 kcal/mol. Further, the Tm in series [2] came to 52.4 °C.
For GCGTGGGGAAACCCATGC ((.((((....)))).)), in that order: -42.3 kcal/mol and 57.9 °C.
As for GCGTGGGGAAACCCGCGC (((.(((....))).))), the folding enthalpy in series [1] is -44.8 kcal/mol. In addition, in series [2], the Tm came to 69 °C.
The corresponding values for GCGTGGTACGC ((((...)))) are -20.5 kcal/mol and 56.3 °C.
On to GCGTGGTCACGC ((((....)))), for which the folding enthalpy in series [1] was -26.3 kcal/mol. Besides, the Tm in series [2] stood at 57.5 °C.
Consider GCGTGGTTACGC ((((....)))), for which the folding enthalpy in series [1] was -21.7 kcal/mol. Also, the Tm in series [2] is 54.9 °C.
Consider GCGTGTCGAAAGACCCGC (((.(((....))).))), for which the folding enthalpy in series [1] is -42 kcal/mol. Besides, the Tm in series [2] came to 58 °C.
On to GCGTGTCGAAAGACTCGC (((.(((....))).))), for which, in series [1], the folding enthalpy was -45.2 kcal/mol. For the same sequence, the Tm in series [2] was 63.9 °C.
GCGTGTGGAAACACGTGC ((..(((....)))..)): in series [1], the folding enthalpy was -19.1 kcal/mol. The Tm in series [2] amounted to 63.1 °C.
GCGTGTGGAAACGTACGC ((((..(....)..)))): in series [1], the folding enthalpy is -32.9 kcal/mol. Also, the Tm in series [2] is 50.1 °C.
For GCGTGTTTACGC ((((....)))), in that order: -30 kcal/mol and 55 °C.
For the sequence GCGTTAAGACGC ((((....)))), the folding enthalpy in series [1] was -22.4 kcal/mol. Moreover, the Tm in series [2] was found to be 54 °C.
As for GCGTTAGGAAACTAGCGC (((.(((....))).))), the folding enthalpy in series [1] is -46.9 kcal/mol. Further, the Tm in series [2] worked out at 52.4 °C.
With GCGTTATTACGC ((((....)))), the folding enthalpy in series [1] is -26 kcal/mol. Besides, in series [2], the Tm worked out at 53.9 °C.
Take GCGTTCCAACGC ((((....)))): in series [1], the folding enthalpy was -27.7 kcal/mol. Also, in series [2], the Tm was 55.6 °C.
With GCGTTCCCACGC ((((....)))), the folding enthalpy in series [1] is -23.4 kcal/mol. In series [2], the Tm was determined as 51.9 °C.
Regarding GCGTTCCCGAAAGGGCGC (((..(((....)))))), in series [1], the folding enthalpy is -27.2 kcal/mol. Besides, the Tm in series [2] worked out at 53.9 °C.
With GCGTTCGAAAGAAAGCGC ((((((....)))..))), in series [1], the folding enthalpy was -29.4 kcal/mol. The Tm in series [2] was 53.2 °C.
Consider GCGTTCGAAAGAACTCGC ((((((....)))..))), for which the folding enthalpy in series [1] is -17 kcal/mol. Further, the Tm in series [2] turned out to be 44.7 °C.
For GCGTTCGAAAGAAGGCGC ((((((....)))..))), in that order: -33.6 kcal/mol and 55.6 °C.
With GCGTTCGACGC ((((...)))), the folding enthalpy in series [1] was -23.7 kcal/mol. In addition, the Tm in series [2] is 53.8 °C.
Turning to GCGTTCGCACGC ((((....)))), the folding enthalpy in series [1] was -18.8 kcal/mol. Also, in series [2], the Tm was 56.5 °C.
As to GCGTTCGGAAACAAACGC (((((.(....).))))), the folding enthalpy in series [1] is -34.6 kcal/mol. In addition, in series [2], the Tm turned out to be 47.9 °C.
On to GCGTTCGGAAACGGACGC ((((.((....)).)))), for which the folding enthalpy in series [1] was -40.2 kcal/mol. The Tm in series [2] was determined as 64 °C.
For GCGTTCGGAAACGGATGC ((.(.((....)).).)), in series [1], the folding enthalpy was -33.1 kcal/mol. In addition, in series [2], the Tm stood at 44.7 °C.
In the case of GCGTTCTCACGC ((((....)))), in series [1], the folding enthalpy is -25.9 kcal/mol. Also, in series [2], the Tm was determined as 50.6 °C.
Consider GCGTTGAAAAACGC (((((....))))), for which the folding enthalpy in series [1] is -30.2 kcal/mol. For the same sequence, the Tm in series [2] was found to be 61.2 °C.
Consider GCGTTGCACGC ((((...)))), for which the folding enthalpy in series [1] is -23 kcal/mol. For the same sequence, the Tm in series [2] is 59.4 °C.
As for GCGTTGCGAAAGCAAGGC ((.((((....)))).)), in series [1], the folding enthalpy was -30.3 kcal/mol. In series [2], the Tm is 68.5 °C.
For GCGTTGCGAAAGCACAGC ((..(((....)))..)), in that order: -20.9 kcal/mol and 51.1 °C.
For GCGTTGCGAAAGCACCGC (((.(((....))).))), in that order: -47.7 kcal/mol and 59.1 °C.
Turning to GCGTTGCGAAAGCAGGGC ((..(((....)))..)), in series [1], the folding enthalpy is -23.5 kcal/mol. Moreover, in series [2], the Tm was 55.7 °C.
For the sequence GCGTTGCGAAAGCAGTGC ((..(((....)))..)), the folding enthalpy in series [1] is -17.8 kcal/mol. In addition, in series [2], the Tm turned out to be 51.6 °C.
For the sequence GCGTTGCGAAAGCATGGC ((..(((....)))..)), the folding enthalpy in series [1] is -18.9 kcal/mol. In addition, the Tm in series [2] is 42.9 °C.
Turning to GCGTTGCGAAAGCCAAGC ((.(.((....)).).)), in series [1], the folding enthalpy was -21.3 kcal/mol. Also, the Tm in series [2] is 46.9 °C.
With GCGTTGCGAAAGCCCCGC (((..((....))..))), the folding enthalpy in series [1] was -18.2 kcal/mol. For the same sequence, the Tm in series [2] worked out at 48.3 °C.
The corresponding values for GCGTTGCGAAAGCTAGGC ((.(.((....)).).)) are -19.2 kcal/mol and 48.9 °C.
For the sequence GCGTTGCGAAAGCTTCGC (((..((....))..))), in series [1], the folding enthalpy is -14.3 kcal/mol. Also, the Tm in series [2] was 64 °C.
For GCGTTGGTACGC ((((....)))), in that order: -20.9 kcal/mol and 51.3 °C.
In the case of GCGTTGTAACGC ((((....)))), in series [1], the folding enthalpy is -27.4 kcal/mol. Moreover, in series [2], the Tm was 56.8 °C.
GCGTTGTCGAAAGACCGC (((..(((....)))))): in series [1], the folding enthalpy is -27.1 kcal/mol. The Tm in series [2] stood at 50.6 °C.
Regarding GCGTTTCGAAAGAATCGC (((.(((....))).))), the folding enthalpy in series [1] is -46 kcal/mol. In addition, the Tm in series [2] was 53.5 °C.
As for GCGTTTGGAAACAAACGC (((((((....))))))), in series [1], the folding enthalpy is -41.4 kcal/mol. For the same sequence, the Tm in series [2] is 67.7 °C.
Regarding GCGTTTGGACGC ((((....)))), in series [1], the folding enthalpy was -19.2 kcal/mol. The Tm in series [2] was 54.2 °C.
Take GCTAAAACGAAAGTTAGC (((..(((....)))))): the folding enthalpy in series [1] is -27.8 kcal/mol. Further, the Tm in series [2] was 40.1 °C.
For GCTAAACGAAAGTTAGC (((.(((....)))))), the folding enthalpy in series [1] was -26.6 kcal/mol. Also, in series [2], the Tm stood at 48.3 °C.
As for GCTAAACGAAAGTTGAGC (((.(((....))).))), the folding enthalpy in series [1] was -31.8 kcal/mol. In series [2], the Tm was found to be 50.8 °C.
GCTAACCGAAAGGTCAGC (((.(((....))).))): the folding enthalpy in series [1] is -29.7 kcal/mol. In addition, the Tm in series [2] is 49.7 °C.
In the case of GCTAACCGAAAGGTGAGC (((.(((....))).))), the folding enthalpy in series [1] is -32.1 kcal/mol. Also, in series [2], the Tm was determined as 59.7 °C.
